Here are results for 40 compounds from ChEMBL document CHEMBL1142767, “2-(2-Furanyl)-7-phenyl[1,2,4]triazolo[1,5-c]pyrimidin-5-amine analogs: highly potent, orally active, adenosine A2A antagonists. Part 1” (Bioorg Med Chem Lett, 2005).

The source made the active and inactive calls.

Test [1] concerns Rattus norvegicus. In words: Anti-cataleptic activity in Rat at oral dose of 3 mg/kg retested at 4 hr after administration. The test is classed as functional. An outline of the steps: (§1)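 Male CD rats, 200-240 g, housed 4 per cage on a 12-h light/dark cycle. Catalepsy was induced with haloperidol 1 mg/kg s.c. After 30 min, each rat was placed facing upward on a wire screen inclined at 60°, and time to move one limb was recorded (cut-off 120 s). Rats immobile >75 s received test compound orally and were retested at 1 and 4 h.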

Another test addresses Adenosine receptor A2a (Rattus norvegicus, UniProt P30543). Nature of the test: In vitro ability to displace [3H]SCH-58261 from A2A adenosine receptor in Rat.
The test system of test [2] is Rattus norvegicus. Nature of the test: Anti-cataleptic activity in Rat at oral dose of 3 mg/kg retested at 1 hr after administration. It counts as functional. An outline of the steps:
as §1

Test [3] deals with Adenosine receptors; A1 & A2a (Rattus norvegicus) (UniProt P25099+P30543).
Adenosine receptors; A1 & A2a (Rattus norvegicus), sequence (P25099 whole entry, looked up): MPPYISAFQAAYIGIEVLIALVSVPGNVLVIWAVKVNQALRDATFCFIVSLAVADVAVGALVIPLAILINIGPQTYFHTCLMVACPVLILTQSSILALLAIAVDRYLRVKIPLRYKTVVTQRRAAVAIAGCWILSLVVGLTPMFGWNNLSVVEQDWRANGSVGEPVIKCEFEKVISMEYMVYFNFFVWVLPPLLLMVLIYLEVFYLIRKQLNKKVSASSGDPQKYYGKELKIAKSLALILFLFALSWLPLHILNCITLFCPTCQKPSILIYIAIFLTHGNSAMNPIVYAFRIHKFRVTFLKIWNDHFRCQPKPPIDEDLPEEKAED
Adenosine receptors; A1 & A2a (Rattus norvegicus), sequence (P30543 whole entry, looked up): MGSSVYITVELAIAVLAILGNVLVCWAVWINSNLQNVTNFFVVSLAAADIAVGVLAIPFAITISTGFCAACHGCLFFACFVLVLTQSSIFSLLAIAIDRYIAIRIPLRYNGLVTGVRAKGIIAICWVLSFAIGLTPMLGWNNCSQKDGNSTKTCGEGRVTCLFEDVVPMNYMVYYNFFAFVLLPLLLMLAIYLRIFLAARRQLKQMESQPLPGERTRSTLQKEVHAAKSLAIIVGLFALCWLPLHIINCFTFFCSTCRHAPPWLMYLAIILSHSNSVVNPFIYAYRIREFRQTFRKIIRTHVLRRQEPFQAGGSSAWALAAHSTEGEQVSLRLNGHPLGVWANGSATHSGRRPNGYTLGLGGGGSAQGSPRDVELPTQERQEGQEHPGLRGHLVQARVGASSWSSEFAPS
Test [4] has as its system Rattus norvegicus. In words: Anti-cataleptic activity in Rat at oral dose of 3 mg/kg retested at 1 and 4 hr after administration; Activity Not Traced. The test is classed as functional, organism-based. The arrangement: dose 3 mg/kg. An outline of the steps:
as §1

Adenosine receptor A2a, sequence (P30543 whole entry): as the sequence (P30543 whole entry, looked up) above

With `COCCOc1c(F)cc(N2CCN(Cc3cccc(-c4cc5nc(-c6ccco6)nn5c(N)n4)c3)CC2)cc1F`, the Activity with Rattus norvegicus [1] is recorded as 47; with Rattus norvegicus [2], 28. This compound also gave an inhibition constant Ki on Adenosine receptor A2a of 2.2 nM. The compound further yielded an Index in test [3] of 338.
In turn, `COc1cccc(OC)c1-c1cc2nc(-c3ccco3)nn2c(N)n1` registered an inhibitory constant (Ki) on Adenosine receptor A2a of 1700 nM. This compound also showed an Index in test [3] of 1.
The like results for `Nc1nc(-c2cccc(CO)c2)cc2nc(-c3ccco3)nn12` were, in that order, 2.8 nM and 135.
Compound `N#Cc1cccc(-c2cc3nc(-c4ccco4)nn3c(N)n2)c1` had an inhibitory constant (Ki) at Adenosine receptor A2a of 5.4 nM. In test [3], this compound came in with an Index of 14.
As for `COCCOc1ccc(N2CCN(Cc3cccc(-c4cc5nc(-c6ccco6)nn5c(N)n4)c3)CC2)cc1`, the Activity in the test on Rattus norvegicus [1] is given as 65; in the test on Rattus norvegicus [2] it was 40. The affinity at Adenosine receptor A2a, expressed as Ki, was 2.8 nM. In test [3], this compound registered an Index of 601.
Take `COCCOc1cccc(N2CCN(Cc3cccc(-c4cc5nc(-c6ccco6)nn5c(N)n4)c3)CC2)c1`: the Activity in the test on Rattus norvegicus [1] is reported as 53; in the test on Rattus norvegicus [2] it was 29. The inhibition constant Ki on Adenosine receptor A2a came to 4 nM. This compound also displayed an Index in test [3] of 115.
Consider `Nc1nc(-c2cccc(CN3CCC(c4ccc(F)cc4)CC3)c2)cc2nc(-c3ccco3)nn12`, for which the Activity with Rattus norvegicus [1] and in the test with Rattus norvegicus [2] was 20 throughout. Moreover, the inhibition constant (Ki) on Adenosine receptor A2a turned out to be 7.4 nM. In test [3], this compound registered an Index of 115.
`Nc1nc(-c2cccnc2)cc2nc(-c3ccco3)nn12` gave a Ki on Adenosine receptor A2a of 6.6 nM. The compound further showed an Index in test [3] of 65.
For `COCCOc1ccc(N2CCN(Cc3cccc(-c4cc5nc(-c6ccco6)nn5c(N)n4)c3)CC2)cc1OC`, the Activity in the test on Rattus norvegicus [1] is recorded as 39; in the test with Rattus norvegicus [2] it was 33. Besides, at Adenosine receptor A2a, the affinity, expressed as Ki, was 3.3 nM. In test [3], this compound returned an Index of 134.
On Adenosine receptor A2a, `Nc1nc(-c2ccccn2)cc2nc(-c3ccco3)nn12` registered an inhibition constant Ki of 1.4 nM. For the same compound, the Index in test [3] amounted to 34.
For the compound `CN(CCc1ccccc1)Cc1cccc(-c2cc3nc(-c4ccco4)nn3c(N)n2)c1`, the Ki on Adenosine receptor A2a was 3.6 nM. In test [3], this compound yielded an Index of 135. The result in the test with Rattus norvegicus [4] was inactive.
For `COCCOc1ccc(N2CCN(Cc3cccc(-c4cc5nc(-c6ccco6)nn5c(N)n4)c3)CC2)c(C#N)c1`, on Adenosine receptor A2a, the affinity corresponds to a Ki of 3.6 nM. In test [3], this compound came in with an Index of 85. In addition, in the test with Rattus norvegicus [4], the result was inactive.
On to `Nc1nc(-c2cccc(CN3CCN(c4nccs4)CC3)c2)cc2nc(-c3ccco3)nn12`, for which the Activity with Rattus norvegicus [1] was found to be 10; in the test with Rattus norvegicus [2], 20. The compound further came in with a Ki at Adenosine receptor A2a of 2.4 nM. This compound gave an Index in test [3] of 192.
For `COCCOc1ccc(N2CCN(Cc3cccc(-c4cc5nc(-c6ccco6)nn5c(N)n4)c3)CC2)cc1C#N`, in that order: 9, 14, 1.1 nM and 314.
Take `Nc1nc(-c2ccncc2)cc2nc(-c3ccco3)nn12`: the Ki at Adenosine receptor A2a stood at 1.9 nM. Besides, the Index in test [3] came to 66.
The compound `COc1ccccc1-c1cc2nc(-c3ccco3)nn2c(N)n1` showed a Ki at Adenosine receptor A2a of 4.3 nM. This compound gave an Index in test [3] of 27.
On to `COCCOc1ccc(N2CCN(Cc3cccc(-c4cc5nc(-c6ccco6)nn5c(N)n4)c3)CC2)c(C)c1`, for which the inhibition constant Ki on Adenosine receptor A2a was determined as 2.7 nM. For the same compound, in test [3], the Index is 72. The result in the test on Rattus norvegicus [4] was inactive.
Turning to `COCCOc1ccc(N2CCN(Cc3cccc(-c4cc5nc(-c6ccco6)nn5c(N)n4)c3)CC2)c(Cl)c1`, the Activity in the test with Rattus norvegicus [1] worked out at 15; in the test with Rattus norvegicus [2], 12. Also, affinity at Adenosine receptor A2a was put at a Ki of 2.9 nM. Moreover, the Index in test [3] is 204.
On Adenosine receptor A2a, `COc1cccc(-c2cc3nc(-c4ccco4)nn3c(N)n2)c1OC` gave a Ki of 21.7 nM. The compound also displayed an Index in test [3] of 27.
Compound `Cc1ccccc1-c1cc2nc(-c3ccco3)nn2c(N)n1` registered a Ki on Adenosine receptor A2a of 22 nM. The same compound gave an Index in test [3] of 12.
For `Cc1cccc(-c2cc3nc(-c4ccco4)nn3c(N)n2)c1`, in that order: 3.7 nM and 13.
`Nc1cccc(-c2cc3nc(-c4ccco4)nn3c(N)n2)c1`: at Adenosine receptor A2a, the Ki is 5 nM. The Index in test [3] amounted to 11.
Compound `COc1ccc(-c2cc3nc(-c4ccco4)nn3c(N)n2)cc1OC` yielded an inhibitory constant (Ki) on Adenosine receptor A2a of 7.3 nM. In test [3], this compound displayed an Index of 64.
Compound `Nc1nc(-c2cccc(CN3CCC(c4ccccc4)CC3)c2)cc2nc(-c3ccco3)nn12` gave a Ki on Adenosine receptor A2a of 4.6 nM. In addition, the Index in test [3] was 69. Besides, the result in the test with Rattus norvegicus [4] was inactive.
In the case of `Nc1nc(-c2cccc(-c3ccccc3)c2)cc2nc(-c3ccco3)nn12`, at Adenosine receptor A2a, the Ki is 5.5 nM. For the same compound, in test [3], the Index was determined as 82.
In turn, `CC(C)c1ccc(-c2cc3nc(-c4ccco4)nn3c(N)n2)cc1` displayed a Ki at Adenosine receptor A2a of 4.7 nM. The compound also displayed an Index in test [3] of 31.
Regarding `Nc1nc(-c2ccccc2)cc2nc(-c3ccco3)nn12`, the Ki on Adenosine receptor A2a is 7 nM. Moreover, the Index in test [3] came to 3.
At Adenosine receptor A2a, `COc1ccc(OC)c(-c2cc3nc(-c4ccco4)nn3c(N)n2)c1` came in with an inhibition constant (Ki) of 4.5 nM. The same compound registered an Index in test [3] of 65.
With `Nc1nc(-c2cccc(CN3CCN(c4ccc(Cl)c(Cl)c4)CC3)c2)cc2nc(-c3ccco3)nn12`, the Ki at Adenosine receptor A2a is 10.5 nM. The compound also returned an Index in test [3] of 3. The result in the test with Rattus norvegicus [4] was inactive.
For `Nc1nc(-c2cccc(CN3CCN(c4ccccc4)CC3)c2)cc2nc(-c3ccco3)nn12`, in that order: 4.6 nM, 69 and “inactive”.
For the compound `COc1cc(-c2cc3nc(-c4ccco4)nn3c(N)n2)cc(OC)c1OC`, the affinity at Adenosine receptor A2a, expressed as Ki, was 4.5 nM. In addition, the Index in test [3] is 69.
`COCCOc1cc(F)c(N2CCN(Cc3cccc(-c4cc5nc(-c6ccco6)nn5c(N)n4)c3)CC2)c(F)c1` registered an inhibitory constant (Ki) on Adenosine receptor A2a of 6.4 nM. This compound also returned an Index in test [3] of 71. In addition, the outcome in the test on Rattus norvegicus [4] was inactive.
Regarding `COc1ccc(-c2cc3nc(-c4ccco4)nn3c(N)n2)cc1`, the affinity on Adenosine receptor A2a, expressed as Ki, was 7.3 nM. The same compound yielded an Index in test [3] of 103.
For the compound `COc1cccc(-c2cc3nc(-c4ccco4)nn3c(N)n2)c1`, at Adenosine receptor A2a, the affinity, expressed as Ki, was 5 nM. The Index in test [3] came to 20.
Turning to `COCCOc1ccc(N2CCN(Cc3cccc(-c4cc5nc(-c6ccco6)nn5c(N)n4)c3)CC2)c(F)c1`, the Activity was 0 in the test on Rattus norvegicus [1] and 20 in the test with Rattus norvegicus [2]. For the same compound, affinity on Adenosine receptor A2a was put at a Ki of 2.7 nM. The same compound registered an Index in test [3] of 642.
Consider `Cc1ccc(-c2cc3nc(-c4ccco4)nn3c(N)n2)cc1`, for which the inhibition constant Ki at Adenosine receptor A2a is 8.4 nM. The compound further gave an Index in test [3] of 19.
For `COCCOc1ccc(C2CCN(Cc3cccc(-c4cc5nc(-c6ccco6)nn5c(N)n4)c3)CC2)cc1`, the Activity with Rattus norvegicus [1] and in the test on Rattus norvegicus [2] was 0 throughout. This compound showed a Ki on Adenosine receptor A2a of 8.9 nM. In test [3], this compound displayed an Index of 202.
In the case of `Nc1nc(-c2cccs2)cc2nc(-c3ccco3)nn12`, the affinity at Adenosine receptor A2a corresponds to a Ki of 4.4 nM. Also, the Index in test [3] was 15.
In turn, `COc1ccc(-c2cc3nc(-c4ccco4)nn3c(N)n2)c(OC)c1OC` showed a Ki on Adenosine receptor A2a of 4.5 nM. The compound further registered an Index in test [3] of 17.
Turning to `COc1ccc(-c2cc3nc(-c4ccco4)nn3c(N)n2)c(OC)c1`, the Ki at Adenosine receptor A2a amounted to 2.9 nM. In test [3], this compound showed an Index of 98.
